Columns and labels:
[1] = tested on: OVCAR-3; test: Cytotoxicity against ovarian OVCAR-3 human cancer cell line.; type: functional
In short: (§1)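 GI50 = concentration giving 50% growth inhibition, from a screen of about 55 human cancer cell lines over a 10^-8 to 10^-4 M test range. Values come from two determinations where a population standard deviation is shown, otherwise from single determinations.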

[2] = tested on: HOP-62; test: Cytotoxicity against lung HOP-62 human cancer cell line.; type: functional; in short: as §1
[3] = tested on: UACC-62; test: In vitro cytotoxicity against UACC-62 (Human melanoma) cell line.; type: functional; in short: as §1
[4] = target: T1, DNA topoisomerase 1 (Homo sapiens) (UniProt P11387); test: The activity was examined against DNA topoisomerase I mediated DNA cleavage using 3''-End-labelled 161 BP plasmid DNA. + indicates between 20 and 50% of the activity of 1 uM camptothecin
T1 sequence (whole entry): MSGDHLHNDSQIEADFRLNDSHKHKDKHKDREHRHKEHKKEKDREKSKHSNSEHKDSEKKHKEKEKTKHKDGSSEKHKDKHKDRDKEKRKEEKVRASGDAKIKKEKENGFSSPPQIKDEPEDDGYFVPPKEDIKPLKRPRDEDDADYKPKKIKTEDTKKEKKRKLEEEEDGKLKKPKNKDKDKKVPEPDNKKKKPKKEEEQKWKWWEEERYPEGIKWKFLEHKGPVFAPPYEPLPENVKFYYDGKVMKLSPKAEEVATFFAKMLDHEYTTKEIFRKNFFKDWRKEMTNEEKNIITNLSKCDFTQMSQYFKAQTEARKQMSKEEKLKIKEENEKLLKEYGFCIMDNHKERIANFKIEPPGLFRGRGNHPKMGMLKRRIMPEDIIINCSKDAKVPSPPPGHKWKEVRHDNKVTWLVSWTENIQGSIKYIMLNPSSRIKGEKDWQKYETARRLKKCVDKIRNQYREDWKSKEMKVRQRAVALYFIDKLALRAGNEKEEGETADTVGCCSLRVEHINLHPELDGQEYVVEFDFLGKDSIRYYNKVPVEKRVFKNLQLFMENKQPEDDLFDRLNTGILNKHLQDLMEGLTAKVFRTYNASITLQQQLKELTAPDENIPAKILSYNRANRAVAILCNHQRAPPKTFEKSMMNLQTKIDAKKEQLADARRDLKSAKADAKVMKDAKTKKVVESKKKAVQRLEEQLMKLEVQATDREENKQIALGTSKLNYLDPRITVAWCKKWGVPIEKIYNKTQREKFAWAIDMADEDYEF
In short: (§2)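 A 161 bp PvuII–HindIII fragment of pBluescript SK(–) was 3'-end-labeled at the HindIII site with [α-32P]dCTP by Klenow fill-in. About 50 000 dpm per reaction was incubated with top1 and drug (0.1–300 μM) at 30 °C for 30 min, then stopped with 0.5% SDS (final). Products were run on 16% polyacrylamide/7 M urea gels at 51 °C and imaged by phosphorimager.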

[5] = tested on: DU-145; test: Cytotoxicity against prostate DU-145 human cancer cell line.; type: functional; in short: as §1
[6] = tested on: HCT-116; test: Cytotoxicity against colon HCT116 human cancer cell line.; type: functional; in short: as §1
[7] = tested on: MDA-MB-435; test: In vitro cytotoxicity against MDA-MB-435 (Human breast cancer) cell line.; type: functional; in short: as §1
[8] = tested on: SN12C; test: In vitro cytotoxicity against SN12C (Human renal cancer) cell line.; type: functional; in short: as §1
[9] = tested on: SF-539; test: Compound was tested for its cytotoxicity against CNS SF-539 Human cancer cell line; type: functional; in short: as §1
[10] = tested on: SF-539; test: Compound was tested for its cytotoxicity against CNS SF-539 cell line; type: functional; conditions: Homo sapiens; in short: as §1
[11] = tested on: MDA-MB-435; test: Compound was tested for its cytotoxicity against breast MDA-MB-435 Human cancer cell line; type: functional; in short: as §1
[12] = target: T1, DNA topoisomerase 1 (Homo sapiens); test: The activity was examined against DNA topoisomerase I mediated DNA cleavage using 3'-End-labelled 161 BP plasmid DNA. 0 indicates inactive; in short: as §2
[13] = target: T1, DNA topoisomerase 1 (Homo sapiens); test: The activity was examined against DNA topoisomerase I mediated DNA cleavage using 3''-End-labelled 161 BP plasmid DNA.+ indicates between 20 and 50% of the activity of 1 uM camptothecin; in short: as §2
[14] = target: T1, DNA topoisomerase 1 (Homo sapiens); test: The activity was examined against DNA topoisomerase I mediated DNA cleavage using 3'-End-labelled 161 BP plasmid DNA; 0 indicates inactive; in short: as §2
[15] = target: T1, DNA topoisomerase 1 (Homo sapiens); test: The activity was examined against DNA topoisomerase I mediated DNA cleavage using 3''-End-labelled 161 BP plasmid DNA.+/- indicates less than 20% of the activity of 1 uM camptothecin; in short: as §2
[16] = target: T1, DNA topoisomerase 1 (Homo sapiens); test: The activity was examined against DNA topoisomerase I mediated DNA cleavage using 3''-End-labelled 161 BP plasmid DNA. +/- indicates less than 20% of the activity 0f 1 uM camptothecin; in short: as §2

| SMILES | GI50 [1] [µM] | GI50 [2] [µM] | GI50 [3] [µM] | Top1 cleavage activity [4] | GI50 [5] [µM] | GI50 [6] [µM] | GI50 [7] [µM] | GI50 [8] [µM] | GI50 [9] [µM] | GI50 [10] [µM] | GI50 [11] [µM] | Top1 cleavage activity [12] | Top1 cleavage activity [13] | Top1 cleavage activity [14] | Top1 cleavage activity [15] | Top1 cleavage activity [16] |
| --- | --- | --- | --- | --- | --- | --- | --- | --- | --- | --- | --- | --- | --- | --- | --- | --- |
| COc1cc2c3c(n(CCCCO)c(=O)c2cc1OC)-c1cc2c(cc1C3=O)OCO2 | 3.7 | 0.7 | 0.99 | 20-50% of the activity of 1 uM camptothecin | 0.36 | 1.4 | 10 | – | – | – | – | – | – | – | – | – |
| CC[n+]1cc2cc(OC)c(OC)cc2c2c1-c1cc3c(cc1C2)OCO3 | 1.9 | 22 | – | – | 58 | 13 | 14 | 2.7 | 56 | – | – | – | – | – | – | – |
| O=C(O)CCCn1c2c(c3ccccc3c1=O)C(=O)c1ccccc1-2 | > 100 | 87 | 73 | – | 48 | 40 | > 100 | 27 | – | – | – | – | – | – | – | – |
| COc1cc2c3c(n(C)c(=O)c2cc1OC)-c1cc(OC)c(OC)c(OC)c1C3=O | > 100 | > 100 | 55 | – | > 100 | > 100 | – | > 100 | – | > 100 | > 100 | 0 | – | – | – | – |
| CCCCn1c2c(c3cc(OC)c(OC)cc3c1=O)C(=O)c1cc3c(cc1-2)OCO3 | 78 | 16 | 21 | – | 16 | 45 | > 100 | – | – | – | – | – | 20-50% of the activity of 1 uM camptothecin | – | – | – |
| O=C1c2ccccc2-c2oc(=O)c3ccccc3c21 | > 100 | > 100 | > 100 | – | > 100 | > 100 | > 100 | > 100 | > 100 | – | – | 0 | – | – | – | – |
| COc1ccc(-n2c3c(c4cc(OC)c(OC)cc4c2=O)C(=O)c2cc4c(cc2-3)OCO4)cc1 | > 100 | 20 | > 100 | – | 76 | > 100 | > 100 | > 100 | > 100 | – | – | – | – | 0 | – | – |
| CCN1C(=O)c2cc(OC)c(OC)cc2[C@H]2C(=O)c3cc4c(cc3[C@H]21)OCO4 | 0.44 | 0.29 | 0.18 | – | 0.42 | 0.29 | 0.45 | – | – | – | – | – | – | – | +/- | – |
| COC(=O)Cn1c2c(c3ccccc3c1=O)C(=O)c1ccccc1-2 | > 100 | – | > 100 | – | > 100 | – | > 100 | > 100 | > 100 | – | – | 0 | – | – | – | – |
| CCN1Cc2cc(OC)c(OC)cc2[C@@H]2[C@H]1c1cc3c(cc1[C@@H]2O)OCO3 | 24 | 30 | – | – | 41 | 35 | 25 | 26 | 50 | – | – | 0 | – | – | – | – |
| C=CCN1C(=O)c2cc(OC)c(OC)cc2[C@H]2C(=O)c3cc4c(cc3[C@H]21)OCO4 | 1.78 | 0.36 | 0.38 | – | 0.77 | 0.34 | – | – | – | – | 1.4 | 0 | – | – | – | – |
| COc1cc2c(cc1OC)[C@H]1C(=O)c3cc(OS(C)(=O)=O)c(OC)cc3[C@H]1N(C)C2=O | – | – | – | – | – | – | – | – | – | – | – | – | – | – | – | +/- |
| O=C1c2ccccc2-c2c1c1ccccc1c(=O)n2C1CC1 | > 100 | 61 | 84 | – | > 100 | > 100 | – | > 100 | – | > 100 | > 100 | 0 | – | – | – | – |
